From PMC10732652 (Virulence, 2023)
“Also recorded” adds a separate entry of the source.

Tests used:
[1] = system: ScpC protease; details: S. pyogenes; cited from earlier work
[2] = system: PepO; test: Cleavage of cathelicidins by recombinant PepO; type: in vitro ADME, Streptococcus suis; details: 20 μM peptide, 500 nM PepO, PBS, 37°C, 3 hours; SDS-PAGE
Summary of the method: (§1)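 Enzyme: His-tagged PepO (aa 29–663) or its Glu513→Ala variant, expressed from pET22b in E. coli BL21(DE3) with 0.5 mM IPTG at 16°C for 12 h. Purified by Ni-Sepharose and exchanged into PBS. Substrates were synthetic LL-37 or mCRAMP (>95% purity). Uncleaved peptide served as control. Products were analysed by SDS-PAGE or MALDI-TOF/TOF MS.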

[3] = system: PepOE513A; test: Cleavage of cathelicidins by catalytic site-mutated PepOE513A; type: in vitro ADME, Streptococcus suis; details: 20 μM peptide, 500 nM PepOE513A, PBS, 37°C, 3 hours; SDS-PAGE
Summary of the method: as §1

[4] = system: S. suis WT, ΔpepO, and CΔpepO strains; test: Bactericidal assay, sensitivity of S. suis strains toward cathelicidins; type: cell-based, Streptococcus suis; details: 8 × 10^4 CFU/ml in PBS, peptide 0–4 μM, 37°C, 1 hour, CFU counting on TSA
Summary of the method: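 S. suis serotype 2 strain 05ZYH33 (wild type), its ΔpepO mutant and the complemented strain were grown in TSB at 37°C with 5% CO2 to OD600 0.5. Cells were washed twice and resuspended in PBS. After 1 h at 37°C with LL-37 or mCRAMP, samples were serially diluted and plated on TSA to count surviving CFU.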

[5] = system: S. suis ΔpepO; test: Live/Dead staining; type: cell-based, Streptococcus suis; details: 1 × 10^5 CFU/ml, 2 μM, 1 hour, CLSM
Summary of the method: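 S. suis serotype 2 strain 05ZYH33 ΔpepO mutant, grown in TSB at 37°C/5% CO2; fresh culture washed twice, diluted to 1 × 10^5 CFU/ml. Exposed 1 h to 2 μM cathelicidin peptides, their PepO digests (20 μM peptide + 500 nM His-tagged PepO, PBS, 37°C, 3 h) or truncated fragments. BacLight stained, washed after 15 min, confocal imaging: SYTO9 480/500 nm, PI 490/635 nm.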

[6] = system: Mouse neutrophils; test: Neutrophil chemotaxis assay; type: cell-based; details: 1 μM in bottom chamber, 5 × 10^5 cells, 40 minutes, 37°C
Summary of the method: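 Bone-marrow neutrophils from C57BL/6 mice, purified on Histopaque-1119/1077 gradients, CellTracker Green-labelled, 1 × 10^7 cells/ml in RPMI-1640. 5 × 10^5 cells placed in Transwell inserts; 1 μM peptides, PepO digests or fragments in lower chamber; 5 μM fMLP as positive control. 40 min at 37°C, migrated cells counted by fluorescence microscopy. CI = cells migrating toward stimulus ÷ toward medium.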

[7] = system: Mouse peritoneal macrophages; test: Lysosome formation analysis; type: cell-based; details: 2 μM, 37°C, 4 hours, 5 × 10^4 cells, CLSM
Summary of the method: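 Macrophages from peritoneal fluid of C57BL/6 mice 3 days after i.p. thioglycollate; spun 600 × g 10 min, kept in RPMI-1640, non-adherent cells removed at 6 h. 5 × 10^4 cells exposed 4 h at 37°C to peptides, PepO digests or fragments. Fixed in 4% formaldehyde, permeabilised with 0.1% Triton X-100, blocked in 3% BSA. Rabbit anti-LAMP1 (37°C, 1 h), Alexa Fluor 594 secondary, DAPI; confocal imaging.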

[8] = system: ApdS; details: cited from earlier work
[9] = system: aminopeptidase ApdS; details: S. suis; cited from earlier work
[10] = system: PepO; test: 500 nM of PepO in PBS; details: S. suis, 37°C, up to 3 hours
[11] = system: ScpC protease; details: cited from earlier work

Substance | Cleavage by PepO [2] | Membrane damage, viable and dead bacteria (SYTO9/PI) [5] | Chemotaxis of neutrophils (chemotaxis index, CI) [6] | Lysosome formation (LAMP1) [7] | other results
GLLRKGGEKIGEKLKKIGQKIKNFFQKLVPQPEQ | – | – | – | – | not cleaved [1]: cannot cleave mCRAMP
LL-37 | the band intensity of LL-37 disappeared | the number of dead bacteria was clearly larger than that in the PBS-treated group | effectively chemoattracted mouse neutrophils | facilitated lysosome formation in mouse macrophages | Cleavage by PepOE513A [3]: could not cleave LL-37; Resistance of complementary strain CΔpepO [4]: partially restored; Time to cleavage by ApdS [8]: in just a few seconds
LLGDFFRKSKEKIGKEFKRIVQRIKDFLRNLVPRTES | – | – | – | – | fragment found [9]: 3 AA at the N-terminal; fragment found [10]: FR-7 (F6-K12); FRKSKEK, major; also recorded: IG-7 (I13-R19); IGKEFKR, major
mCRAMP | also cleaved by PepO | the number of dead bacteria was clearly larger than that in the PBS-treated group | chemoattracted mouse neutrophils just as well as LL-37 | facilitated lysosome formation in mouse macrophages | Cleavage by ScpC protease [11]: cannot cleave mCRAMP
